Screening results: PubChem BioAssay, several laboratories
Shown are actives, neighbours in structure and some others; about 3.3% of the full set was active somewhere.
ABCB1 inh = blocks JC-1 efflux by human ABCB1 transporter. P08183. CCRF-Adr cells, flow cytometry. inhibition, % at 6.6 µM. 190,000 tested, 0.067% active; in the data active = inhibition above about 40%;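 note: 0% = vehicle and 100% = reference inhibitor; higher value means more JC-1 retained so stronger ABCB1 efflux block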
KCC2 mod = modulators of human KCC2 chloride dependent transport | Q9H2X9 | KCC2 cells, thallium flux FluoZin-2 fluorescence | B-score of Tl+ flux slope (higher = more flux/activation; lower = inhibition) at 10 µM | 190,000 tested, 2.2% active | AID 1456;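 active = thallium flux slope and its plate-corrected score both differing from the plate sample mean at a set confidence after two filtering rounds, in either direction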;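 note: slope of fluorescence scaled to starting intensity during 10 to 20 s after thallium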
ROMK mod = modulates human ROMK potassium channel activity; Tet-inducible ROMK, thallium flux fluorescence; actives lie on both sides; B-score at 10 µM; 130,000 tested, 2% active;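 active = signal ratio slope over the read window, or its plate-corrected B-score, at least 3 SD from the plate mean, either direction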;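 note: B-score of the F/F0 ratio slope over 7 to 12 s after thallium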
Target sequence (P48048 whole entry, looked up): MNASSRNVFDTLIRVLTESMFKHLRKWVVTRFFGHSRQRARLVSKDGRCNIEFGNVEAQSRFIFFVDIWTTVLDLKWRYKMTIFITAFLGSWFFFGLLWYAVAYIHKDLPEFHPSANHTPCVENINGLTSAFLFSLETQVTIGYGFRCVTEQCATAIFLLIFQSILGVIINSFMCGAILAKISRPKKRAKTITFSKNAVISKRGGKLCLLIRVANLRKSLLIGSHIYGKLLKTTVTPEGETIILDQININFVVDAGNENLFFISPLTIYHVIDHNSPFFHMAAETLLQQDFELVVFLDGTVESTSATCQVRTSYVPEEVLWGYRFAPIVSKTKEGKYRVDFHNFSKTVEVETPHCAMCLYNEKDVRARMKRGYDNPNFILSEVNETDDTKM
PMI act satM6P = activators of human phosphomannose isomerase at near-saturating mannose 6-phosphate; AID 1216; coupled PMI enzyme assay, resazurin fluorescence, 20 min; active compounds read high; 1 = untreated enzyme, 0 = substrate-free blank; 190,000 tested, 0.34% active; activation factor at 20 µM;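 active = activation factor of 2 or more at 20 µM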
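Test system: human phosphomannose isomerase with PGI, G6PDH, diaphorase coupling enzymes; Amount: PMI at 15 ng/mL final; Reagent: Mannose-6-phosphate 1.0 mM (near-saturating) plus 0.22 mM NADP+; Timing: 20 min, room temperature; Technique: resorufin fluorescence at Ex 544/Em 590 nm; Dosing: 20 µM single dose.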
PMI act = phosphomannose isomerase (human) activation; purified human PMI, coupled resazurin fluorescence, 20 min; active compounds read high; 1 = vehicle control, 0 substrate-free wells; activation factor at 20 µM; 190,000 tested, 0.005% active; AID 1214; P34949;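 active = activation factor of 2 or more at 20 µM, relative to plate controls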
ABCG2 block = inhibitors of human ABCG2 transporter, ABCB1 counter-screen | Q9UNQ0 | IgMXP3 cells, JC-1 efflux, flow cytometry | inhibition, % at 6.6 µM | 190,000 tested, 0.1% active | AID 1325;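 active = inhibition above 80%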;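 note: 0% = DMSO and 100% = nicardipine control wells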
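Test system: IgMXP3 (ABCG2) plus far-red-tagged CCRF-Adr (ABCB1) cells. Reagent: JC-1 dye as substrate. Timing: 10 min exposure at 25 °C with rotation, no wash. Measured by: flow cytometric JC-1 green MFI at 530 nm. Read-out: percent efflux inhibition, scaled nicardipine 100% to DMSO 0%. Control set: nicardipine and DMSO wells.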
KCC2 secondary = confirmation of human KCC2 transport modulators | 3,700 tested, 15% active | normalised thallium flux (F/F0 slope) at 10 µM | HEK293-KCC2, thallium flux, FluoZin2 fluorescence; active compounds read high | shares compounds with KCC2 mod | AID 1713;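 active = thallium flux slope above the same plate's solvent-only control mean plus 3 SD; inconclusive = the two replicate wells disagree; inactive = no significant difference from solvent-only control wells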
KCC2 bumet counter = thallium flux persisting under bumetanide in KCC2 cells, counter-screen secondary assay | shares compounds with KCC2 mod | HEK293-KCC2 + bumetanide/ouabain, thallium flux FluoZin2; active compounds read high | normalized thallium flux at 10 µM | 3,700 tested, 49% active | AID 1714;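 active = thallium entry rate above the same plate's blocked-transporter control wells by more than 3 SD; inconclusive = the two repeat wells disagree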;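 note: raw slope of fluorescence over initial fluorescence between 10 and 20 s after thallium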
KCC2 secondary2 = KCC2 (human) modulation, second secondary assay; normalized thallium flux at 10 µM; 3,700 tested, 23% active; shares compounds with KCC2 mod; AID 1715; HEK293-KCC2, thallium flux FluoZin2 fluorescence; actives lie on both sides; F/F0 rise rate, 10–20 s post-thallium;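 active = thallium flux slope more than 3 SD above or below the plate's solvent-only control mean, mostly below; inconclusive = the two repeat wells disagreed; inactive = no significant shift from solvent-only controls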;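 note: raw slope with 0.1% DMSO as baseline and bumetanide as block control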
HEK counter1 = acts in parental HEK cells, KCC2 counter-screen; thallium flux rate (normalised fluorescence) at 10 µM; shares compounds with KCC2 mod; HEK293 parental cells, thallium flux FluoZin2, ouabain; baseline-ratio fluorescence slope, 10–20 s after thallium; 3,700 tested, 46% active;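 active = thallium flux rate significantly above the same plate's solvent-only control wells, beyond their mean plus 3 SD; inconclusive = the two replicate wells gave conflicting results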
KCC2 ouabain = KCC2 (human) modulation, ouabain retest; 3,700 tested, 48% active; AID 1717; raw Tl+ flux slope (below DMSO = inhibition, above = activation) at 10 µM; shares compounds with KCC2 mod; HEK293-KCC2, thallium flux FluoZin2 fluorescence; bidirectional: low = inhibitor, high = activator;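 active = thallium flux slope beyond 3 SD from same-plate DMSO control mean in most replicates, usually higher, sometimes lower; inconclusive = repeat tests gave conflicting results; inactive = no significant difference from controls in most replicates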;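 note: slope of initial-normalized fluorescence between seconds 10 and 20 after thallium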
HEK counter2 = parental HEK flux effect, counter-screen 2 | shares compounds with KCC2 mod | HEK293 parental, thallium flux FluoZin-2 fluorescence slope | thallium flux slope at 10 µM | 3,700 tested, 33% active | AID 1718;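 active = thallium flux slope above the same plate's solvent-control mean plus 3 SD in both duplicate wells; inconclusive = duplicate wells that disagreed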;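 note: run without ouabain in cells lacking the KCC2 cotransporter; slope of fluorescence scaled to its starting value between 10 and 20 s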
* marks the source's active call; other numbers are inactive results; ? = inconclusive; . = no result given.

SMILES	ABCB1 inh	KCC2 mod	ROMK mod	PMI act satM6P	PMI act	ABCG2 block	KCC2 secondary	KCC2 bumet counter	KCC2 secondary2	HEK counter1	KCC2 ouabain	HEK counter2
Cc1sc(N/N=C/c2cccs2)nc1-c1ccccc1	-2	0.89	-0.1	1.1	0.9	-8	.	.	.	.	.	.
COc1cc(/C=C2\SC(=O)NC2=O)ccc1Oc1ccc([N+](=O)[O-])cc1[N+](=O)[O-]	0	-4.2*	2	0.9	0.9	0	0.0074	0.01*	0.028	0.0071	0.018	0.011
c1ccc(OCCCCn2cnc3ccccc32)cc1	1	-0.6	.	1	0.9	30	.	.	.	.	.	.
O=C(CN1C(=O)NC(Cc2ccccc2)C1=O)Nc1ccccc1 (configuration not stated)	0	-1.8	.	1	1	2	.	.	.	.	.	.
CC(NCC(=O)Nc1cc(S(=O)(=O)N2CCCCCC2)ccc1Cl)c1ccccc1 (configuration not stated)	3	-1.3	0.29	1	0.9	14	.	.	.	.	.	.
S=C(NCCCc1ccccc1)Nc1ccc(Cl)cc1	0	-3.7*	-1.3	0.9	0.9	51	0.0071	0.0055	0.029	0.0073	0.032*	0.0099
COCC(O)CSc1nc(C)[nH]c1[N+](=O)[O-] (configuration not stated)	1	-5.2*	-0.13	1	1	1	0.016	0.0042	0.028	0.0072	0.016	0.0097
C/C(=N\OCC(=O)NC12CC3CC(CC(C3)C1)C2)c1cc2ccccc2o1	-1	0.48	.	1	0.9	24	.	.	.	.	.	.
CCOc1ccccc1NC(=S)NCc1cccn1C	0	-1.1	-1.2	1.1	1.2	7	.	.	.	.	.	.
CC(/C=C/c1ccccc1)=N\NC(=O)c1ccc(Br)cc1	0	8.2*	-0.61	0.9	0.9	19	0.022*	0.028*	0.033	0.016*	0.02	0.018*
CC(=O)Nc1ccc(/C=C(\C#N)C(=O)NC2CCCCC2C)cc1 (configuration not stated)	0	-1.6	-0.095	1.1	1.2	13	.	.	.	.	.	.
CCOC(=O)NC(=S)Nc1ccc(OC)cc1	1	15*	0.83	0.9	0.9	5	0.0078	0.021*	0.035	0.016*	?	0.017*
O=C(CCN1CCN(c2ccccc2F)CC1)c1ccc(Br)cc1	1	.	.	0.4	0.4	5	.	.	.	.	.	.
Cc1cc(C(=O)COC(=O)Cc2n[nH]c(=O)c3ccccc23)c(C)n1-c1ccc2c(c1)OCO2	2	-0.49	.	0.8	0.9	4	.	.	.	.	.	.
COCc1nnc(NC(=O)CSc2ccc(C)cc2)s1	0	0.71	.	0.9	0.8	1	.	.	.	.	.	.
CCOCCCNC(=O)c1ccc2c(c1)OCO2	0	-1.1	.	1	1	0	.	.	.	.	.	.
CCn1c(CNC(=O)COc2ccc(C(C)C)cc2)nnc1SCC(=O)Nc1cc(F)ccc1C	3	.	.	1	0.9	6	0.0081	0.0064	0.035	?	0.017*	0.012
Oc1c(Br)cc(Cl)cc1C=Nc1ccc(N2CCOCC2)cc1	0	-2.8	0.57	0.5	0.8	1	.	.	.	.	.	.
O=C(O)CSc1ncnc2sc3c(c12)CCCC3	0	12*	-0.11	1	1.2	2	0.006	0.0065*	?	0.0099*	0.018	0.0093
Cc1c(-c2ccccc2)oc2c(C(=O)OCC(=O)Nc3ccc(C(N)=O)cc3)cccc2c1=O	-1	-5*	.	0.8	0.9	-3	0.0092	0.0054	0.033	?	0.016*	0.011
O=C1Cc2cc(CCN3CCN(c4nsc5ccccc45)CC3)c(Cl)cc2N1	.	-0.35	.	1.1	1.2	4	.	.	.	.	.	.
COc1ccccc1C(=O)NC1CCN(C(=S)NCCc2ccccc2)CC1	1	-3.1*	-1.6	1	1	5	0.007	0.0045	0.025*	0.0078	?	0.011
O=C(Nc1ccccc1F)c1ccc(CSc2ccccc2)o1	-1	-5.1*	.	1	0.9	22	0.0087	0.0058	0.025*	0.006	0.013*	0.0091
Cc1cc(=O)n(Cc2ccc(OC(C)C)cc2)c(=S)[nH]1	0	.	0.56	.	.	1	?	0.015*	0.032	0.016*	?	0.012
O=C(Cn1nc(-c2ccc(Cl)cc2)ccc1=O)NCc1ccc2c(c1)OCO2	-3	-1.4	.	1	1	-4	.	.	.	.	.	.
SMILES	ABCB1 inh	KCC2 mod	ROMK mod	PMI act satM6P	PMI act	ABCG2 block	KCC2 secondary	KCC2 bumet counter	KCC2 secondary2	HEK counter1	KCC2 ouabain	HEK counter2
Cc1cc(-n2cnnn2)ccc1C(C)C	0	-0.01	-0.091	0.9	0.9	2	.	.	.	.	.	.
CCc1ccc(Nc2nnc(SCC(=O)Nc3sccc3C(N)=O)s2)cc1	0	-4.9*	.	0.9	0.9	-9	0.0054	0.0047	0.023*	0.0069	?	0.011
O=C(O)/C(=C\c1ccc(Cl)c([N+](=O)[O-])c1)c1ccc(S(=O)(=O)N2CCCCC2)s1	-1	-7.8*	-0.13	0.4	0.8	-1	0.0087	0.0063	0.03	0.0072	0.011*	0.011
O=C(NC(=S)N(CC1CCC1)CC1CCCO1)c1cccc([N+](=O)[O-])c1 (configuration not stated)	0	99*	.	1.2	1	3	0.043*	0.089*	0.045*	0.077*	0.075*	0.032*
CC(C)CC(c1nnnn1Cc1cccs1)N1CCN(c2nc3ccccc3s2)CC1 (configuration not stated)	8	-5.1*	.	0.9	0.9	28	0.006	0.005	?	0.0076	?	0.011
Oc1csc(Cc2nc(-c3ccc4ccccc4c3)cs2)n1	2	.	0.15	0.9	1	8	0.016	?	0.027	0.0073	0.016	0.01
CCOc1ccccc1N(CC(=O)Nc1ccc(S(=O)(=O)N2CCOCC2)cc1)S(=O)(=O)c1ccccc1	0	0.18	.	1.1	1	1	.	.	.	.	.	.
